Experimental data: ChEMBL document CHEMBL2046366, “Design, synthesis and biological evaluation of novel imidazopyridines as potential antidiabetic GSK3β inhibitors” (Bioorg Med Chem Lett, 2012)

Legend:
[1] = Metabolic stability in mouse liver microsome after 45 mins by mass spectroscopy; format: ADME; settings: liver microsomes, read-out: Stability
How it was run: (§1)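 Compound incubated with human or mouse liver microsomes at 37 °C for 45 min. Percent compound remaining was measured by mass spectrometry.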

[2] = Metabolic stability in human liver microsome after 45 mins by mass spectroscopy; format: ADME; settings: liver microsomes, read-out: Stability; how it was run: as §1
[3] = AUC in ICR mouse at 27.3 mg/kg, po; format: ADME, organism-based; design: dose 27.3 mg/kg, route oral; settings: plasma
How it was run: (§2)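 Single oral dose of 27.3 mg kg^-1, given as HCl salt formulation, to male ICR mice (n = 2). AUC, Cmax and Tmax were derived from plasma concentration–time data.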

[4] = Cmax in ICR mouse at 27.3 mg/kg, po; format: ADME, organism-based; design: dose 27.3 mg/kg, route oral; settings: in vivo; how it was run: as §2
[5] = Tmax in ICR mouse at 27.3 mg/kg, po; format: ADME, organism-based; design: dose 27.3 mg/kg, route oral; settings: in vivo; how it was run: as §2

| remaining at 0.75 h [1] [%] | remaining at 0.75 h [2] [%] | AUC [3] [ng·h/mL] | Cmax [4] [ng/mL] | Tmax [5] [h] | Compound |
| --- | --- | --- | --- | --- | --- |
| 4.2 | 25.7 |  |  |  | O=C(NCCCc1ccc(Cl)nc1)c1ccnc2[nH]c(-c3ccc(F)cc3)nc12 |
|  |  | 27 |  |  | COc1ccncc1NC(=O)c1ccnc2[nH]c(-c3cccc(Cl)c3)nc12.Cl |
| 2.9 | 9.4 |  |  |  | O=C(NCCc1ccc(F)nc1)c1ccnc2nc(-c3ccc(F)cc3)[nH]c12 |
| 70 |  |  |  |  | O=C(Nc1cccnc1)c1ccnc2[nH]c(-c3ccc(F)cc3)nc12 |
| 11.1 | 12.1 |  |  |  | O=C(NCCc1cccc(O)c1)c1ccnc2[nH]c(-c3ccc(F)cc3)nc12 |
| 0.8 | 13 |  |  |  | CS(=O)(=O)Nc1ccc(CCNC(=O)c2ccnc3[nH]c(-c4ccc(F)cc4)nc23)cc1 |
| 1 | 7.4 |  |  |  | CN(C)S(=O)(=O)Nc1ccc(CCNC(=O)c2ccnc3[nH]c(-c4ccc(F)cc4)nc23)cc1 |
| 70.2 | 86.6 |  |  |  | CS(=O)(=O)Nc1ccc(CCNC(=O)c2ccnc3[nH]c(-c4ccc(Cl)cc4)nc23)cc1 |
| 5.2 | 47 |  |  |  | CS(=O)(=O)Nc1ccc(CCNC(=O)c2ccnc3[nH]c(-c4ccoc4)nc23)cc1 |
| 2.2 | 36.8 |  |  |  | CS(=O)(=O)Nc1ccc(CCNC(=O)c2ccnc3[nH]c(-c4cccs4)nc23)cc1 |
| 1.6 | 13.3 |  |  |  | CN(C)S(=O)(=O)Nc1ccc(CCNC(=O)c2ccnc3[nH]c(-c4ccsc4)nc23)cc1 |
| 1.5 | 26.5 |  |  |  | O=C(NCCc1cccnc1Cl)c1ccnc2[nH]c(-c3ccoc3)nc12 |
| 28.9 | 36.5 |  |  |  | Cc1ccncc1NC(=O)c1ccnc2[nH]c(N3CCC(c4ccccc4)C3)nc12 (centres undefined) |
| 0 | 0 |  |  |  | CCN(CC)c1ccc(-c2nc3c(C(=O)Nc4cnccc4C)ccnc3[nH]2)cc1 |
| 87 | 71 |  |  |  | COc1ccncc1NC(=O)c1ccnc2[nH]c(-c3ccc(F)cc3)nc12 |
| 36 | 38 |  |  |  | CCOc1ccncc1NC(=O)c1ccnc2[nH]c(-c3ccc(F)cc3)nc12 |
| 47.4 | 33.3 |  |  |  | Cc1ccc(NC(=O)c2ccnc3[nH]c(-c4ccc(F)cc4)nc23)cn1 |
| 56.8 | 51.4 |  |  |  | COc1ccc(-c2nc3c(C(=O)Nc4cnccc4C)ccnc3[nH]2)cc1 |
| 6.6 | 4 |  |  |  | COc1cccc(-c2nc3c(C(=O)Nc4cnccc4C)ccnc3[nH]2)c1 |
| 6.3 | 6.5 |  |  |  | CCOc1ccncc1NC(=O)c1ccnc2[nH]c(-c3cccnc3)nc12 |
| 6.4 | 23.8 |  |  |  | CCOc1ccncc1NC(=O)c1ccnc2[nH]c(-c3cccc(OC)c3)nc12 |
| 46.7 | 36.5 |  |  |  | COc1ccncc1NC(=O)c1ccnc2[nH]c(-c3cccc(Cl)c3)nc12 |
| 27 | 96 |  |  |  | COc1ccncc1NC(=O)c1ccnc2nc(-c3ccncc3)[nH]c12 |
|  |  | 39 |  |  | Cc1ccncc1NC(=O)c1ccnc2[nH]c(N3CCC(c4ccccc4)C3)nc12.Cl (centres undefined) |
|  |  | 545 | 228 | 1 | COc1ccncc1NC(=O)c1ccnc2[nH]c(-c3ccc(F)cc3)nc12.Cl |
|  |  | 2400 | 843 | 3 | Cc1ccc(NC(=O)c2ccnc3[nH]c(-c4ccc(F)cc4)nc23)cn1.Cl |
|  |  | 645 | 496 | 0.5 | COc1ccc(-c2nc3c(C(=O)Nc4cnccc4C)ccnc3[nH]2)cc1.Cl |
